# FXIIa inh: factor XIIa (human) inhibition. P00748. purified FXIIa, Boc-QGR-AMC fluorogenic substrate, 2 h. inhibition, % at 5 µM. hit rate 0.3% among 220,000. AID 800; in the data active = inhibition above about 40%;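 also: 0% = enzyme with no compound and 100% = blank without enzyme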
# thrombin 1536: thrombin (human) inhibition; P00734; alpha-thrombin, Boc-VPR-AMC fluorogenic substrate cleavage; inhibition, % at 5 µM; hit rate 0.26% among 220,000; AID 1046;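 active = inhibition at or above 40%; inactive = inhibition below 40%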;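 also: 0% = enzyme with no compound and 100% = wells without enzyme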
#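 Material: human alpha-thrombin protein; Also added: Boc-VPR-AMC substrate, 15 µM final; Timing: enzyme reaction carried out at room temperature; Signal: fluorescence, ex 355 nm, em 460 nm; Measure: % inhibition of thrombin; Controls: enzyme without compound as high, wells lacking enzyme as low.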
# m-calpain inh: inhibitors of pig calpain II | AID 1236 | purified calpain II, fluorogenic peptide substrate, 30 min | inhibition, % at 16 µM | hit rate 0.37% among 220,000;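 active = inhibition above about 50%, limit read from the data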
# FXIa inh 1536: inhibitors of human coagulation factor XIa | purified FXIa, Boc-Glu-Ala-Arg-AMC fluorogenic substrate | inhibition, % at 5 µM | hit rate 0.14% among 220,000 | P03951;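 active = inhibition of at least 40%; inactive = inhibition below 40%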;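 also: fluorescence of freed AMC excited at 355 nm; 0% = enzyme without compound and 100% = no enzyme blank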
# Target sequence (P03951 19-387 limits assumed): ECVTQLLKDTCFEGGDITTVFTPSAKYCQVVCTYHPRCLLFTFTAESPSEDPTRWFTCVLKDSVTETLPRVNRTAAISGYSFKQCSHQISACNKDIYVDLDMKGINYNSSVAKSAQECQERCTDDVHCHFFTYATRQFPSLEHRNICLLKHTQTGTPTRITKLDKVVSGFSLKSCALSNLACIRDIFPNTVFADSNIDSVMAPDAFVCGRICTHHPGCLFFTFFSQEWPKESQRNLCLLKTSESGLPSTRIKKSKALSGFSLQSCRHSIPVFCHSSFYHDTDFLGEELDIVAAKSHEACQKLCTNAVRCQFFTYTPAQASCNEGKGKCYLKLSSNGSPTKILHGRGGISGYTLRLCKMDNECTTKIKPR
# Target sequence (P03951 388-625 limits assumed): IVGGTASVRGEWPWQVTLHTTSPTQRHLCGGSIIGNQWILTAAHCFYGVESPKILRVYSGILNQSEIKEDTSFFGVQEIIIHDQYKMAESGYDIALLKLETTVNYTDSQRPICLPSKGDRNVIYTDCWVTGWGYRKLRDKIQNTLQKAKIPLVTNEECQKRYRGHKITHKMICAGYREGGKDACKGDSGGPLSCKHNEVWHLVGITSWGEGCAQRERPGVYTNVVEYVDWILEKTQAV
# hK5 inh: blocks human kallikrein 5 protease activity; AID 873; recombinant hK5, fluorogenic AMC substrate cleavage; hit rate 0.59% among 210,000; inhibition, % at 5 µM; Q9Y337;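 active = inhibition of 40% or more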;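 also: 0% = enzyme controls without compound and 100% = no-enzyme blanks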
# An asterisk follows results filed as active; i = inactive; . = no result shown. In the library only some 1.4% were active in any assay of this set; here they are far more common.
SMILES,FXIIa inh,thrombin 1536,m-calpain inh,FXIa inh 1536,hK5 inh
O=C(c1ccccc1)C1CN(c2ccccc2)CC1c1ccc(Cl)cc1 (stereo unspecified),53.7*,13.7,15.2,6.1,62.0*
Cc1ccc(-n2c([S-])c(C(=O)Nc3ccc(OC(F)F)cc3)[n+]3ccc(C(=O)NCCO)cc23)cc1C,11.8,0.1,-18.5,-0.3,0.8
COc1cc([N+](=O)[O-])ccc1NC(=O)CSc1nnc(C)c(C)n1,6.5,-6.0,34.9,-0.1,4.2
CCOc1cc(/C=N/NC(=O)c2ccncc2)cc(Cl)c1OS(C)(=O)=O,12.7,-3.9,16.1,7.1,4.0
CCn1c(-c2csc(C(C)C)c2)n[nH]c1=S,-0.5,-8.5,3.2,-4.7,-12.3
CNC(=O)c1c(N)sc2c1CCCCC2,9.6,1.9,-50.7,2.7,1.9
C=CCSc1nc(C)c(CC=C)c(=O)[nH]1,53.2*,-0.2,29.9,30.3,1.7
COc1ccc(NC(=O)CC2C(=O)N(c3cccc(OC)c3)C(=O)N2CCC(C)C)cc1 (stereo unspecified),8.9,-5.4,-8.4,2.7,-5.0
CC1CC(C)CN(S(=O)(=O)N2CCC(C(=O)NCCC3=CCCCC3)CC2)C1 (stereo unspecified),4.5,1.2,11.6,1.0,-1.9
O=C(/C=C/c1cn(-c2ccccc2)nc1-c1cccc(Cl)c1)N1CCN(c2ccccn2)CC1,-5.1,1.5,-17.4,-4.9,-19.9
Oc1ccc(-c2nc3ccccc3s2)cc1,-1.0,41.9*,-110.6,-7.1,-8.1
Cc1ccccc1-n1c(SCc2c(C)noc2C)nnc1-c1cccnc1,14.9,33.2,-0.8,6.1,51.6*
CCC1=C(OC(=O)N(CC)CC)N2C(=O)OC(=NCC3CC3)[C@]2(Cc2ccccc2)[C@H]2C1=CC[C@H]1C(=O)NC(=O)[C@H]12,1.1,-5.8,4.3,-3.5,-1.8
CCC1=NN(C(=O)Cc2ccc([N+](=O)[O-])cc2)C(O)(C(F)(F)F)C1 (stereo unspecified),55.5*,22.2,9.1,27.5,24.6
CN1CCN(CCNC(=O)c2cn(Cc3ccccc3F)nn2)CC1,60.1*,15.2,15.0,28.7,20.1
CCOC(=O)c1cc2sccc2n1CC(=O)N1c2ccccc2CC1C (stereo unspecified),48.3*,-10.2,18.1,13.0,-9.0
N#CCn1c(C2CCCCC2)nc2ccccc2c1=O,7.2,-0.2,0.9,2.4,-9.1
CC1CCN(CC(=O)Nc2ccccc2C#N)CC1,23.6,42.5*,13.6,14.1,22.6
COc1cccc(NC(=S)N(CCCN2CCCC2)Cc2ccco2)c1,10.2,95.1*,-26.9,-0.5,3.1
CC1(C)CC(=O)CC(=NCC(=O)O)C1,-1.5,-0.5,19.3,-7.0,128.1*
COCCn1c(N)c(S(=O)(=O)c2cccs2)c2nc3ccccc3nc21,31.7,-8.5,i,-11.7,-42.0
CC[N+]1(CC)CC2=Cc3c(ccc4ccccc34)C(C)C2C1 (stereo unspecified),5.6,0.2,-19.7,1.5,-0.6
Cc1ccc2nc(C)/c(=N\O)c(C)nc2c1,14.9,2.8,0.2,2.8,51.1*
C=CCNC(=S)Nc1cccc([N+](=O)[O-])c1,7.4,-2.4,-5.7,0.3,1.0
COc1cccc(C(=O)NCCCn2ccnc2)c1,0.9,-5.8,-28.6,-3.0,-4.8
SMILES,FXIIa inh,thrombin 1536,m-calpain inh,FXIa inh 1536,hK5 inh
O=C(Nc1ccc(Cl)cc1)c1ccc(Br)cc1F,10.1,-2.7,30.4,2.1,5.9
CCOC(=O)C1CCCN(C(=S)NC2CCCC2)C1 (stereo unspecified),5.8,-4.3,11.1,-1.7,1.9
O=C(NCc1nnc(SCc2ccc(F)cc2)n1-c1ccc(F)cc1)C12CC3CC(CC(C3)C1)C2,10.2,-8.9,8.6,0.0,10.2
COc1ccc(C2CC(C(F)(F)F)n3nc(C(=O)Nc4ccc5c(c4)OCO5)cc3N2)cc1 (stereo unspecified),42.7*,36.2,13.4,-3.9,16.7
CNC(=O)/C(C#N)=C/c1cc(C)n(-c2ccc(N3CCOCC3)cc2)c1C,2.2,-7.4,-5.6,-9.4,43.9*
Cc1noc(C)c1S(=O)(=O)Nc1ccc(C(=O)N2CCC(C)CC2)cc1,4.1,-1.0,4.0,1.6,.
CCOc1ccc(NC(=O)CCN2CCN(S(=O)(=O)c3ccc(Cl)cc3)CC2)cc1,20.7,28.0,-1.1,-2.8,55.3*
Clc1ccc(Cn2ncc3c(N4CCCC4)ncnc32)cc1,7.9,9.2,18.2,0.9,44.4*
Cc1nn(C)cc1NC(=O)CC12CC3CC(CC(C3)C1)C2,6.2,0.8,30.7,4.1,52.4*
CCOC(=O)N1CCN(C(=O)CSc2nnc(CNC(=O)c3c(F)cccc3Cl)o2)CC1,22.4,13.2,22.8,-0.9,41.7*
O=C(Nc1sc2c(c1C(=O)NCC1CCCO1)CCCC2)c1cccs1 (stereo unspecified),18.9,20.6,22.3,6.0,54.2*
Cc1ccccc1-n1c(SCc2c(C)noc2C)nnc1-c1ccncc1,0.6,-7.8,-110.2,0.9,-25.7
Cc1ccc(N(C(=O)C2CCCC2)C2C=CS(=O)(=O)C2)cc1 (stereo unspecified),-2.8,2.4,-21.0,-6.6,114.4*
Cc1cccc(C2N=C(N)Nc3nc4ccccc4n32)c1 (stereo unspecified),2.0,-12.9,-53.9,-0.8,-1.4
Cc1nn(C)c(C)c1S(=O)(=O)N(CC(=O)Nc1ccc2c(c1)OCO2)c1ccc(C(C)C)cc1,2.3,3.4,2.6,0.0,10.5
CC(C)Oc1ccc(/C=N/NC(=O)C2CCCN2S(=O)(=O)c2ccc(Cl)cc2)cc1 (stereo unspecified),10.3,2.8,17.6,-6.4,10.5
CCOc1ccc(CC(=O)OCn2nnc3ccccc3c2=O)cc1,9.0,-3.5,65.9*,-1.7,-4.0
C/C=C(/C)C(=O)OC1c2c(ccc3ccc(=O)oc23)OC(C)(C)C1OC(=O)/C(C)=C\C (stereo unspecified),9.6,1.3,17.3,2.5,-2.7
CCCCC(c1nnnn1CS(=O)(=O)c1ccc(C)cc1)N1CCN(C)CC1 (stereo unspecified),9.6,-3.4,-31.5,-2.4,0.9
CCc1nc2ccc(C(=O)O)cc2nc1CC,-4.7,-12.6,13.3,-5.7,-22.1
CCC(C)C(NC(=O)c1ccc(Cl)cc1)C(=O)Nc1cccnc1 (stereo unspecified),3.9,-8.6,101.7*,-4.2,-5.0
CSc1ccc(/C=C/C(=O)c2ccc(NC(=O)C(C)C)cc2)cc1,1.2,-4.8,2.3,-2.3,-3.6
O=C(CN(C(=O)CSc1nnc(COc2ccccc2)o1)c1ccc(F)cc1)NC1CCCC1,-5.8,-1.9,21.7,-3.2,1.6
COc1ccc(NC(=O)c2oc3ccc(S(=O)(=O)N4CCC5(CC4)OCCO5)cc3c2C)cc1,14.7,8.3,-120.2,10.7,99.9*
Cc1ccc(NC(=O)Cn2c(O)c(N=NC(N)=O)c3ccccc32)cc1,5.3,13.4,-10.8,-1.6,-4.5

# Screens from PubChem BioAssay.
